MEKK2wt PB1 HTS – modulators of MEK5 binding to wildtype MEKK2, primary screen, biochemical, multiplex bead flow cytometry, Alexa488-MEK5 | actives 1.1% (n = 290,000) | Mitogen-activated protein kinase kinase kinase 2 (Homo sapiens), Q9Y2U5 | Alexa488-MEK5 binding to MEKK2 WT; actives lie on both sides | binding response (% of control), % at 10 µM; in the data active = binding response below about 67% or above about 130%
Arr AP2 block – inhibitors of beta-arrestin/AP2 binding, primary screen, biochemical, GPCR trafficking, flow cytometry. actives 0.31% (n = 340,000). AID 504490, 2011. inhibition, % at 10 µM. beta-arrestin 1 C-terminal peptide binding to AP2 beta2-adaptin appendage (human). FITC-arrestin peptide / GST-AP2 beads; AP2 beta2 appendage carries R879A mutation;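 active = inhibition above a set limit, near 3 SD of compounds lacking own fluorescence, cut at about 54% in these data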;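 note: plate controls were DMSO wells for no effect and 5 µM unlabelled arrestin peptide for full effect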
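System: GST-AP2 R879A bound to glutathione beads, E. coli-expressed. Also added: 50 nM FITC-arrestin peptide. Schedule: compound with beads 12 min RT, then probe 1 h RT. Signal: bead flow cytometry, FITC channel. Read-out basis: percent response.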
MEKK2 mut-MEK5 – MEK5 binding signal on mutant MEKK2 PB1, primary screen, biochemical, multiplex bead flow cytometry, Alexa488-MEK5; actives 0.35% (n = 290,000); Alexa488-MEK5 binding to MEKK2 mutant; percent response, % at 10 µM; in the data active = percent response above about 24%, passing the limit was not always enough
MEKK3 PB1 HTS – modulators of MEKK3-MEK5 PB1 binding, primary screen, biochemical, wildtype MEKK3, multiplex bead flow cytometry, Alexa488-MEK5; bead-based flow cytometry, Alexa488-MEK5 binding to MEKK3; actives lie on both sides; 0 = blocked by unlabeled MEK5, 100 = vehicle; binding response (% of control), % at 10 µM; actives 1.4% (n = 290,000);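 active = binding response more than 3 SD above or below the average of its plate-row segment, actives on both sides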;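 note: Alexa488 bead fluorescence after subtracting the streptavidin-only scavenger bead signal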
Target sequence (Q99759 whole entry, looked up): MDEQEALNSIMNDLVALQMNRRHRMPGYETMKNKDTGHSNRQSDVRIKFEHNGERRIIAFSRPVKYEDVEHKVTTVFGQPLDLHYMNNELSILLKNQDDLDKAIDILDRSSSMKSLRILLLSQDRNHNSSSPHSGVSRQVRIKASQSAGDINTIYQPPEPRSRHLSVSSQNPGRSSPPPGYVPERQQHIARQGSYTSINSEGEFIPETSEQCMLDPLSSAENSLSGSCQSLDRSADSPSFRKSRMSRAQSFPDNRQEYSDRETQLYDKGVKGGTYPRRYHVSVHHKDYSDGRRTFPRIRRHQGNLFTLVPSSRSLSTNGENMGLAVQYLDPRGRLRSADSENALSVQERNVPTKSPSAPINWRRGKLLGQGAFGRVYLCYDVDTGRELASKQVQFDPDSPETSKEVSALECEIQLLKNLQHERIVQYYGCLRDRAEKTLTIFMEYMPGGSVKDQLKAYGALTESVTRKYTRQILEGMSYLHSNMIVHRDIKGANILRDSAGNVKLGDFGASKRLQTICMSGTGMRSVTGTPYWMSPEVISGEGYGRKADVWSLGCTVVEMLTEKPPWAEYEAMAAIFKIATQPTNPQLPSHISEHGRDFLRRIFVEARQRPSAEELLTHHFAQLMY
MEKK2wt confirm – modulators of MEK5 binding to wildtype MEKK2, confirmation, biochemical, single concentration, multiplex bead flow cytometry; actives 2.4% (n = 5,900); binding response (% of control), % at 10 µM; AID 1892, 2009; shares compounds with MEKK3 PB1 HTS; Alexa488-MEK5 binding to MEKK2 WT; actives lie on both sides; in the data active = binding response below about 16% or above about 210%; inactive = in between
MEKK2mut confirm – mutant MEKK2 PB1-MEK5 binding signal retest – biochemical, single concentration, multiplex bead flow cytometry, confirmation | Alexa488-MEK5 binding to MEKK2 mutant | actives 2% (n = 5,900) | AID 1893, 2009 | shares compounds with MEKK3 PB1 HTS | percent response, % at 10 µM; in the data active = percent response mostly above about 71%, no sharp cut-off; inactive = mostly below about 38%;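 note: higher means compound restores mutant binding toward wildtype level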
MEKK3 confirm – MEKK3 wild-type PB1 binding to MEK5, inhibitors, confirmation, biochemical, bead multiplex flow cytometry, single concentration, wildtype; AID 1894, 2009; actives 1.8% (n = 5,900); shares compounds with MEKK3 PB1 HTS; Alexa488-MEK5 binding to MEKK3; stronger effect = lower value; binding response (% of control), % at 10 µM;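 active = binding response below 72% of control, or above a set upper limit, though filed actives all read lower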;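 note: 100% = DMSO only wells and 0% = binding blocked by excess unlabeled MEK5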
* marks the source's active call; other numbers are inactive results; / = not tested or not shown; ! = not confirmed by another sample; [ ] = dose if it differs, or a comment. Most compounds without a hit are left out; they make up all but 2.3% or so of the library.

SMILES	MEKK2wt PB1 HTS	Arr AP2 block	MEKK2 mut-MEK5	MEKK3 PB1 HTS	MEKK2wt confirm	MEKK2mut confirm	MEKK3 confirm
CC(/C=N\NC(=O)CN1CCN(S(=O)(=O)c2ccc(C)cc2)CC1)=C\c1ccccc1	107	-3	0	132*	99	-2	106
CC(=O)Nc1ccc(S(=O)(=O)Nc2ccccc2N2CCOCC2)cc1	/	2	/	/	/	/	/
Cc1ccc2cc(/C=N/NC(=O)[C@H]3C[C@@H]3c3ccccc3)c(Cl)nc2c1	102	2	2	108	/	/	/
O=C(N/N=C/c1ccco1)c1cccc(N2Cc3ccccc3C2)c1	105	3	4	104	/	/	/
CC(=O)N1CCOc2ccc(S(=O)(=O)NC[C@H]3O[C@@H](n4ccc(=O)[nH]c4=O)[C@H](O)[C@@H]3O)cc21	/	2	/	/	/	/	/
Cc1ccccc1Oc1nc2c(C)cccn2c(=O)c1/C=C(\C#N)C(=O)Nc1c(C)n(C)n(-c2ccccc2)c1=O	102	0	0	137*	68	-18	65*
Cc1cc(NC(=O)C2CCCC2)n(-c2nc3ccccc3[nH]2)n1	93	12	-1	96	/	/	/
CC1CCN(S(=O)(=O)c2ccc(NC(=O)CN3CCCC(C)C3)cc2)CC1 (configuration not stated)	24*[inhibitor]	1	-22	15*[inhibitor]	99	2	100
COc1ccccc1OCCNC(=O)c1ccccc1C	113	-3	7	99	/	/	/
C=CCc1ccc(OCC(O)CN2CCCCC2C)c(OC)c1 (configuration not stated)	136*	10	42*	104	123	15	101
Cc1cccc(Cc2c(C)nc3nc(SCC(=O)NCc4ccco4)nn3c2C)c1	122	23	7	126*	102	-1	101
Cn1nccc1C(=O)N1CCN(S(=O)(=O)c2ccc(Br)s2)CC1	105	2	5	100	/	/	/
COc1ccccc1C1CCCN1Cc1nc(-c2ccc(C)s2)oc1C (configuration not stated)	63*[inhibitor]	-8	-14	61*[inhibitor]	107	6	101
Cc1ccsc1/C=N/n1c(-c2ccccc2)n[nH]c1=S	99	-3	0	101	/	/	/
CC(C)CNc1nc(N)c([N+](=O)[O-])c(NCC2CCCO2)n1 (configuration not stated)	94	3	-3	95	/	/	/
CCOC(=O)/C=C/C(=O)OCc1csc(CC(=O)Nc2ccccc2C)n1	97	-9	12	99	/	/	/
COc1ccc(C(CCNCc2ccc(N(C)C)cc2)c2ccccc2)cc1 (configuration not stated)	159*	-19	22	109	137	11	98
Fc1ccc(C(c2ccc(F)cc2)N2CCN(C/C=C/c3ccccc3)CC2)cc1	210*!	11	26*!	113	184	39	110
CC(=O)O[C@@H]1[C@H]2[C@@H](C[C@@H](C)[C@@H]3CCC(=O)[C@@]13C)OC(=O)[C@@H]2C	103	24	1	95	/	/	/
CCCCCOc1ccc2oc(=O)c3c(c2c1)CCCN3C(=O)CN1CCCC(C(=O)OCC)C1 (configuration not stated)	2.0*[inhibitor]	-1	-14	2.0*[inhibitor]	96	-2	102
Cc1cc[n+](CC(=O)c2ccc3c(c2)OCCO3)cc1	111	29	18	105	/	/	/
O=C(O)c1cccc(OS(=O)(=O)c2cc(Br)ccc2Br)c1	/	-12	/	/	/	/	/
Cc1cccc(NC(=O)CCC(=O)OCC(=O)c2ccc(Oc3ccc([N+](=O)[O-])cc3)cc2)c1	94	35	-1	68*[inhibitor]	103	8	107
COCC(=O)Nc1nnc(-c2ccc(C(C)(C)C)cc2)s1	118	-43	6	144*	102	-14	98
O=C(NC1CCN(Cc2ccccc2)CC1)c1ccc(Cn2c(=S)[nH]c3ccc(N4CCOCC4)cc3c2=O)cc1	154*	-6	26	110	162	39	104
SMILES	MEKK2wt PB1 HTS	Arr AP2 block	MEKK2 mut-MEK5	MEKK3 PB1 HTS	MEKK2wt confirm	MEKK2mut confirm	MEKK3 confirm
Cc1ccccc1N(CC(=O)NCc1ccc2c(c1)OCO2)C(=O)CCC(=O)Nc1ccccn1	86	-5	-11	76*[inhibitor]	100	-6	101
COc1cc(NC(=O)Cn2c(=O)n(CC3CCCO3)c(=O)c3ccccc32)cc(OC)c1 (configuration not stated)	113	14	0	138*	116	14	109
COc1ccc(CC(=O)N2N=C(C)CC2(O)c2cccnc2)cc1OC (configuration not stated)	100	20	-1	128*	103	-4	103
O=C(COC(=O)c1ccc(OC(F)F)cc1)NCc1cccs1	/	-8	/	/	/	/	/
CCOC(=O)c1cnn(C)c1NC(=O)c1ccc(Cl)cc1Cl	101	-4	-7	101	/	/	/
Cc1ccc(-c2nsc(SCC(=O)NCC3CCCO3)n2)cc1 (configuration not stated)	93	-6	-9	98	/	/	/
C/C(Cn1nnc2ccccc21)=N\OC(=O)c1ccccc1C	104	/	1	138*	106	6	106
CCc1ccccc1NC(=O)CN(C)C(=O)Cn1cnc2ccc(Cl)cc2c1=O	/	-5	/	/	/	/	/
O=C(Nc1ccccn1)c1cccc(S(=O)(=O)N2CCCCC2)c1	99	-3	0	99	/	/	/
N#CC1=C(N)OC(c2ccccc2)=C(C#N)C1c1ccc2c(c1)OCO2 (configuration not stated)	122	13	6	133*	103	4	92
COC(=O)c1ccc(NC(=O)CSc2nnc(COc3ccccc3)n2C)cc1	120	30	24*	113	99	3	105
CNS(=O)(=O)c1cccc(C(=O)NCC2(N3CCOCC3)CCCCC2)c1	102	-10	2	102	/	/	/
N#CC(C#N)=C1C=CC=CN1/C(=C\c1ccco1)C(=O)c1ccc(Br)cc1	106	-7	1	137*	100	-2	102
CC1CC1C(=O)OCC(=O)NNC(=O)c1ccc([N+](=O)[O-])cc1 (configuration not stated)	/	4	/	/	/	/	/
CCCCCCSc1ccc([C@@H]2[C@H]3C(=O)N(C)C(=O)[C@H]3[C@]3(C(=O)OC)CCCCN23)cc1OC	/	20	/	/	/	/	/
O=C(NCc1ccco1)c1ccc(Cn2c(=O)c3ccccc3n(Cc3cccc(F)c3)c2=O)cc1	89	-2	1	105	/	/	/
CC(=O)C1=C(O)C(=O)N(c2ccc(S(=O)(=O)Nc3nccs3)cc2)C1c1ccc([N+](=O)[O-])cc1 (configuration not stated)	62*[inhibitor]	6	-47	57*[inhibitor]	103	4	105
Cc1nc2ccccn2c1C(=O)N=Nc1c(O)[nH]c2ccccc12	106	-5	2	139*	102	1	103
CCOc1ccc(N(CC(=O)NCCSCc2ccco2)S(=O)(=O)c2ccc(C)cc2)cc1	93	9	-8	98	/	/	/

Compound activity from PubChem BioAssay.
